Reference: ChEMBL document CHEMBL3244315, “Synthesis and antitumor properties of some isoindolylalkylphosphonium salts” (J Med Chem, 1978)

Tests used:
P388 [1] = assay: Antitumor activity against mouse P388 cells allografted in mouse at 6.25 mg/kg, ip; format: functional; conditions: route intraperitoneal
In short: (§1)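 P-388 lymphocytic leukemia in mice, run by NCI Division of Cancer Treatment standard protocol. Drug given intraperitoneally once daily on days 1-9, dose in mg/kg, with H2O, H2O + Tween 80 or saline as vehicle. Read-out is T/C = treated/control mean or median survival time × 100, and ≥125% counts as significant. Active results were repeated in at least one more experiment.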

P388 [2] = assay: Antitumor activity against mouse P388 cells allografted in mouse at 3.13 mg/kg, ip; format: functional; conditions: route intraperitoneal; in short: as §1
P388 [3] = assay: Antitumor activity against mouse P388 cells allografted in mouse at 12.5 mg/kg, ip; format: functional; conditions: route intraperitoneal; in short: as §1
P388 [4] = assay: Antitumor activity against mouse P388 cells allografted in mouse at 18.8 mg/kg, ip; format: functional; conditions: route intraperitoneal; in short: as §1
P388 [5] = assay: Antitumor activity against mouse P388 cells allografted in mouse at 9 mg/kg, ip; format: functional; conditions: route intraperitoneal; in short: as §1
P388 [6] = assay: Antitumor activity against mouse P388 cells allografted in mouse at 100 mg/kg, ip; format: functional; conditions: route intraperitoneal; in short: as §1
P388 [7] = assay: Antitumor activity against mouse P388 cells allografted in mouse at 25 mg/kg, ip; format: functional; conditions: route intraperitoneal; in short: as §1
P388 [8] = assay: Antitumor activity against mouse P388 cells allografted in mouse at 6 mg/kg, ip; format: functional; conditions: route intraperitoneal; in short: as §1
P388 [9] = assay: Antitumor activity against mouse P388 cells allografted in mouse at 50 mg/kg, ip; format: functional; conditions: route intraperitoneal; in short: as §1
Mus musculus = assay: Toxicity in mouse P388 cells allografted mouse at 25 mg/kg, ip; format: organism-based; design: dose 25 mg/kg, route intraperitoneal; conditions: in vivo

For `[Br-].c1ccc([P+](CCN2Cc3ccccc3C2)(c2ccccc2)c2ccccc2)cc1`, the T/C (P388 [1]) was 114% and the T/C (P388 [2]; dose 6.25 mg/kg, in the assay text read “at 6.25 mg/kg” for “at 3.13 mg/kg”) was 114%.

Compound `BrCC[P+](c1ccccc1)(c1ccccc1)c1ccccc1.[Br-]` has a T/C (P388 [2]; dose 3.13 mg/kg) of 127%.

Work on `O=C1c2ccccc2C(=O)N1CC[P+](c1ccccc1)(c1ccccc1)c1ccccc1.[Br-]` yielded a T/C (P388 [3]) of 160%.

With `O.O=C1c2ccccc2C(=O)N1C[P+](c1ccccc1)(c1ccccc1)c1ccccc1.[Br-]` the T/C (P388 [4]) was 136%.

`O.O=C1c2ccccc2C(=O)N1CCC[P+](c1ccccc1)(c1ccccc1)c1ccccc1.[Br-]` was tested, and the T/C (P388 [3]) was 151%.

For `O=C1c2ccccc2C(=O)N1CCCC[P+](c1ccccc1)(c1ccccc1)c1ccccc1.[Br-]`, the T/C (P388 [5]) was 121%.

`CCCC[P+](CCCC)(CCCC)CCN1C(=O)c2ccccc2C1=O.O.[Br-]` showed a T/C (P388 [6]) of 116%.

In the case of `N#CCC[P+](CCC#N)(CCC#N)CCN1C(=O)c2ccccc2C1=O.O.[Br-]`, the T/C (P388 [7]) was 117%.

`O=C1c2ccccc2C(=O)N1CC[P+](Cc1ccccc1)(Cc1ccccc1)Cc1ccccc1.[Br-]` gave a T/C (P388 [7]) of 112%.

In the case of `O=C1c2ccccc2C(=O)N1CC[P+](C1CCCCC1)(C1CCCCC1)C1CCCCC1.[Br-]`, the T/C (P388 [7]) was 118%.

`COc1ccc([P+](CCN2C(=O)c3ccccc3C2=O)(c2ccc(OC)cc2)c2ccc(OC)cc2)cc1.O.[Br-]` gave a T/C (P388 [8]) of 134%.

`Cc1ccc([P+](CCN2C(=O)c3ccccc3C2=O)(c2ccc(C)cc2)c2ccc(C)cc2)cc1.O.[Br-]` was tested, and the T/C (P388 [1]) was 134%.

Compound `O.O=C1c2ccccc2C(=O)N1CC[P+](c1ccc(Cl)cc1)(c1ccc(Cl)cc1)c1ccc(Cl)cc1.[Br-]` has a T/C (P388 [1]) of 110%.

In the case of `O.O=C1c2cccc([N+](=O)[O-])c2C(=O)N1CC[P+](c1ccccc1)(c1ccccc1)c1ccccc1.[Br-]`, the T/C (P388 [9]) was 109%.

`Cc1cccc2c1C(=O)N(CC[P+](c1ccccc1)(c1ccccc1)c1ccccc1)C2=O.[Br-]` showed a T/C (P388 [2]; dose 3.13 mg/kg) of 140%.

For `Cc1ccc2c(c1)C(=O)N(CC[P+](c1ccccc1)(c1ccccc1)c1ccccc1)C2=O.[Br-]`, the T/C (P388 [1]) was 139%.

In the case of `O.O=C1c2ccc([N+](=O)[O-])cc2C(=O)N1CC[P+](c1ccccc1)(c1ccccc1)c1ccccc1.[Br-]`, the T/C (P388 [7]) was 107%.

In the case of `O=C1C=CC(=O)N1CC[P+](c1ccccc1)(c1ccccc1)c1ccccc1.[Br-]`, the T/C (P388 [7]) was 120%.

For `O.O=C1C2CC=CCC2C(=O)N1CC[P+](c1ccccc1)(c1ccccc1)c1ccccc1.[Br-]` (stereo unspecified), the T/C (P388 [7]) was 115%.

In the case of `O.O=C1c2ccccc2C(=O)N1CC[P+](c1ccccc1)(c1ccccc1)c1ccccc1.[Cl-]`, the T/C (P388 [1]) was 133%.

`Br.O.[Br-].c1ccc([P+](CCN2Cc3ccccc3C2)(c2ccccc2)c2ccccc2)cc1` gave a T/C (P388 [1]) of 118%.

`COCC[P+](c1ccccc1)(c1ccccc1)c1ccccc1.[Br-]` was tested, and the T/C (P388 [3]) was 123%.

`O.O=c1c2cc3c(=O)n(CC[P+](c4ccccc4)(c4ccccc4)c4ccccc4)c(=O)c3cc2c(=O)n1CC[P+](c1ccccc1)(c1ccccc1)c1ccccc1.[Br-].[Br-]` was tested, and the T/C (P388 [7]) was 18% and the Activity (Mus musculus) was “Toxic”.

For `O=C1c2ccccc2C(=O)N1CCP(=O)(c1ccccc1)c1ccccc1`, the T/C (P388 [7]) was 106%.
